Published values gathered from unrelated publications.
Compare with care: the assays were run in different laboratories.
ABL1 phosphorylated: Tyrosine-protein kinase ABL1, phosphorylated (ABL1, Homo sapiens, UniProt P00519)
ABL1 Y253F: Tyrosine-protein kinase ABL1 (ABL1, Homo sapiens, UniProt P00519, Y253F)
ABL1: Tyrosine-protein kinase ABL1 (ABL1, Homo sapiens, UniProt P00519)

target	observed	action	method	concentration	quantity	value	Structure (SMILES)
ABL1 phosphorylated	binding		competition with immobilised ligand	0.5 µM	remaining binding	93%	CCCCC(=O)Nc1ccc(-c2ccc3ncn(CCC)c(=O)c3c2)cn1
ABL1 Y253F	binding			1 µM	remaining binding	20%	CN1CCN(C(=O)c2ccc(NC(=O)Nc3ccc(N(C)c4ccnc(Nc5ccc(CS(C)(=O)=O)cc5)n4)cc3)cc2)CC1
Tyrosine-protein kinase ABL1 (ABL1, Homo sapiens, UniProt P00519, Q252H)	binding			0.1 µM	remaining binding	15%	C1=C/COCc2cc(ccc2OCCN2CCCC2)Nc2nccc(n2)-c2cccc(c2)COC/1
ABL1	enzyme activity	inhibitor		1 nM	inhibition	65%	Cc1nc(Nc2ncc(C(=O)Nc3c(C)cccc3Cl)s2)cc(N2CCCCC2)n1
ABL1 Y253F	cell-free assay			1 µM	remaining signal	95%	COc1ccc2oc(-c3ccc4nc(N)oc4c3)c/c(=N\c3ccccc3NC(=O)CCN)c2c1
Tyrosine-protein kinase ABL1 (ABL1, Homo sapiens, UniProt P00519, F317I)	binding			1 µM	remaining binding	85%	Cc1ccc(NC(=O)c2ccnc(C(F)(F)F)c2)cc1-c1cc(OCCO)nc(N2CCOCC2)c1
ABL1	enzyme activity	inhibitor		10 nM	inhibition	> 90%	[2H]c1cc(C)c(NC(=O)c2cnc(Nc3cc(N4CCCCC4)nc(C)n3)s2)c(Cl)c1
Tyrosine-protein kinase ABL1 (ABL1, Homo sapiens, UniProt P00519, M351T)	binding			1 µM	remaining binding	68%	COc1ccc2[nH]c3c4[nH]c5ccc(OC)cc5c4c4c(c3c2c1)C(=O)NC4=O
ABL1	enzyme activity	inhibitor		1 nM	inhibition	86%	[2H]c1cc(C)c(NC(=O)c2cnc(Nc3cc(N4CC[C@H](O)C4)nc(C)n3)s2)c(Cl)c1
ABL1 phosphorylated	enzyme activity	inhibitor		1 µM	inhibition	31%	CO[C@@H]1[C@H](N(C)C(=O)c2ccccc2)C[C@H]2O[C@]1(C)n1c3ccccc3c3c4c(c5c6ccccc6n2c5c31)C(=O)NC4
ABL1 Y253F	cell-free assay			1 µM	remaining signal	100%	C[C@H]1CC[C@H](n2c3cnccc3c3cnc(Nc4ccc5c(n4)CCN(C(=O)CO)C5)nc32)CC1
Tyrosine-protein kinase ABL1, phosphorylated (ABL1, Homo sapiens, UniProt P00519, Q252H)	enzyme activity	inhibitor		1 µM	inhibition	32%	C=CC(=O)N1CCC([C@@H]2CCNc3c(C(N)=O)c(-c4ccc(Oc5ccccc5)cc4)nn32)CC1
ABL1	enzyme activity	inhibitor		1 nM	inhibition	93%	Cc1nc(Nc2ncc(C(=O)Nc3c(C)cccc3Cl)s2)cc(N2CC[C@@H](N)C2)n1
Tyrosine-protein kinase ABL1, non-phosphorylated (ABL1, Homo sapiens, UniProt P00519, T315I)	enzyme activity	inhibitor		1 µM	inhibition	19%	CC#CC(=O)N1CCC[C@H]1c1nc(-c2ccc(C(=O)Nc3ccccn3)cc2)c2c(N)nccn12
Tyrosine-protein kinase ABL1, non-phosphorylated (ABL1, Homo sapiens, UniProt P00519)	cell-free assay		competition with immobilised ligand	25 µM	remaining binding	83%	N#Cc1ccc(NC(=O)Nc2ccccc2)cc1
